Results reported in ChEMBL document CHEMBL4765263, “Design, synthesis, biological evaluation of 6-(2-amino-1H-benzo[d]imidazole-6-yl)quinazolin-4(3H)-one derivatives as novel anticancer agents with Aurora kinase inhibition” (Eur J Med Chem, 2020).

Tests used:
PC-3 = assay: Cytotoxicity against human PC-3 cells assessed as reduction in cell viability incubated for 72 hrs by MTT assay; format: functional, cell-based; details: PC-3, 72 h
Summary of the method: (§1)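 MTT viability assay. Cells kept in DMEM with 10% FBS at 37 °C and 5% CO2. Seeded at 5×10^3 cells per well and exposed to a range of compound concentrations from 20 mM DMSO stocks. IC50 is the mean of triplicate measurements.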

MDA-MB-231 = assay: Cytotoxicity against human MDA-MB-231 cells assessed as reduction in cell viability incubated for 72 hrs by MTT assay; format: functional, cell-based; details: MDA-MB-231, 72 h; summary of the method: as §1
SH-SY5Y = assay: Cytotoxicity against human SH-SY5Y cells assessed as reduction in cell viability incubated for 72 hrs by MTT assay; format: functional, cell-based; summary of the method: as §1
[1] = Solubility of compound in water; format: physicochemical; details: buffer

Structure (SMILES) | IC50 (PC-3) [µM] | IC50 (MDA-MB-231) [µM] | IC50 (SH-SY5Y) [µM] | solubility [1]
CCC(=O)Nc1nc2ccc(-c3ccc4ncn(CCCN5CCOCC5)c(=O)c4c3)cc2[nH]1 | 3.21 | 1.22 | 1.68 | 
O=C(Nc1nc2ccc(-c3ccc4ncn(CCN5CCOCC5)c(=O)c4c3)cc2[nH]1)C1CCCCC1 | 16.5 | 10.2 | 14.2 | 
CCC(=O)Nc1nc2ccc(-c3ccc4nc(CN5CCOCC5)n(C)c(=O)c4c3)cc2[nH]1 | 1.65 | 0.94 | 1.08 | 
O=C(Nc1nc2ccc(-c3ccc4ncn(CCN5CCOCC5)c(=O)c4c3)cc2[nH]1)N1CCOCC1 | > 20 | > 20 | > 20 | 
CCS(=O)(=O)Nc1nc2ccc(-c3ccc4ncn(CC(=O)N5CCOCC5)c(=O)c4c3)cc2[nH]1 | > 20 | > 20 | > 20 | 
CCS(=O)(=O)Nc1nc2ccc(-c3ccc4ncn(CCN5CCOCC5)c(=O)c4c3)cc2[nH]1 | > 20 | > 20 | > 20 | 
CCCCC(=O)Nc1nc2ccc(-c3ccc4ncn(CCN5CCOCC5)c(=O)c4c3)cc2[nH]1 | 6.54 | 3.85 | 4.19 | 
CCCCn1cnc2ccc(-c3ccc4nc(NC(=O)CC)[nH]c4c3)cc2c1=O | > 20 | > 20 | > 20 | 
Cc1cc(Nc2cc(N3CCN(C)CC3)nc(/C=C/c3ccccc3)n2)n[nH]1 [ENMD-2076] | 0.67 | 0.48 |  | 
COC(=O)Nc1nc2ccc(-c3ccc4ncn(CCN5CCOCC5)c(=O)c4c3)cc2[nH]1 | > 20 | > 20 | > 20 | Soluble
